This is an account of results in ChEMBL document CHEMBL1158117, “Decaspirones A-E, bioactive spirodioxynaphthalenes from the freshwater aquatic fungus Decaisnella thyridioides” (2006).

Common to all, as to assay type: functional
In test [1] the test system is Fusarium verticillioides. As to the kind of experiment: Antifungal activity against Fusarium verticillioides NRRL 25457 at 200 ug/disk. The following applies: read-out: IZ. In a few lines:
(§1)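 Agar disk diffusion at 200 µg/disk against each fungal strain, scored as the inhibition zone diameter in mm.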

Test [2] concerns Aspergillus flavus. As to the kind of experiment: Antifungal activity against Aspergillus flavus NRRL 6541 after 48 hrs. As to conditions: NRRL 6541, 48 h. The gist of the method: (§2)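 Broth microdilution in 96-well plates at 1, 3, 5, 10 and 25 µg/mL, with eight replicate wells per level. Compound in MeOH was dried in the well, redissolved in 10 µL MeOH, then 200 µL potato dextrose broth with about 8000 conidia was added (about 4 × 10^4/mL). For A. flavus, conidia came from 14-day PDA cultures at 25 °C and were filtered through cheesecloth. Plates were incubated 48 h at 25 °C and read on a plate reader every 8-16 h against MeOH-only controls. MIC is the lowest level with no growth. Nystatin was the positive control. F. verticillioides was run analogously.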

A further test relates to Bacillus subtilis. Kind of test: Antibacterial activity against Bacillus subtilis ATCC 6051 at 50 ug/disk. As to conditions: read-out: IZ. The gist of the method:
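Standard paper-disk agar diffusion test at 50 µg per disk; activity read as the diameter of the inhibition zone in mm.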

The subject of another test is Staphylococcus aureus. Kind of test: Antibacterial activity against Staphylococcus aureus ATCC 29213 at 100 ug/disk. As to conditions: for zone of inhibition at 100 µg/disc: read-out: IZ.
Test [3] deals with Fusarium verticillioides. Kind of test: Antifungal activity against Fusarium verticillioides NRRL 25457 after 48 hrs. As to conditions: NRRL 25457, 48 h. The gist of the method: as §2
Test [4] has as its system Aspergillus flavus. Kind of test: Antifungal activity against Aspergillus flavus NRRL 6541 at 200 ug/disk. The following applies: read-out: IZ. The gist of the method:
as §1

A further test deals with Candida albicans. Kind of test: Antimicrobial activity against Candida albicans ATCC 14053 at 100 ug/disk. The following applies: for zone of inhibition at 100 µg/disc: read-out: IZ.
Test [5] concerns Aspergillus flavus. As to the kind of experiment: Antifungal activity against Aspergillus flavus NRRL 6541 at >25 ug/mL after 48 hrs relative to control. As to conditions: in the assay text read “25 ug/mL” for “>25 ug/mL”. The gist of the method:
as §2

Values after ≈ are worked out from the molar mass of the structure shown. Active and inactive are the calls of the source. No cut-off for these calls is given here.

For `O=C1C=CC2(Oc3cccc4cccc(c34)O2)[C@H]2[C@H]1[C@@H](O)C=C[C@H]2O` [DECASPIRONE A], the zone of inhibition at 200 µg/disc in the test with Fusarium verticillioides [1] and in the test with Aspergillus flavus [4] was 20 mm throughout. Moreover, the results for the MIC against Aspergillus flavus [2] and in the test on Fusarium verticillioides [3] were 10 µg/mL (≈ 29.7 µM) and 5 µg/mL (≈ 14.9 µM), respectively. For the same compound, the zone of inhibition at 50 µg/disc in the test with Bacillus subtilis came out at 39 mm. The zone of inhibition at 100 µg/disc came to 41 mm with Staphylococcus aureus and 30 mm in the test on Candida albicans.

Consider `CC(=O)O[C@H]1C=C[C@@H](O)[C@@H]2[C@@H]1[C@@H](O)C=CC21Oc2cccc3cccc(c23)O1` [DECASPIRONE B], for which the zone of inhibition at 50 µg/disc with Bacillus subtilis amounted to 19 mm. Moreover, the outcome with Staphylococcus aureus and in the test on Candida albicans was inactive.

Take `O=C1C=CC2(Oc3cccc4cccc(c34)O2)[C@H]2[C@H]1[C@@H](O)CC[C@H]2O` [DECASPIRONE C]: the zone of inhibition at 200 µg/disc turned out to be 26 mm in the test on Fusarium verticillioides [1] and 15 mm with Aspergillus flavus [4]. Besides, the MIC (as a rule, the lowest concentration found to suppress growth) is greater than 25 µg/mL against Aspergillus flavus [2] and 25 µg/mL (≈ 73.9 µM) against Fusarium verticillioides [3]. Besides, in the test with Bacillus subtilis, the zone of inhibition at 50 µg/disc is 34 mm. Further, the zone of inhibition at 100 µg/disc in the test on Staphylococcus aureus was 28 mm. Besides, in the test with Candida albicans, the outcome was inactive. The compound further had an Activity in the test on Aspergillus flavus [5] of 27%.

Turning to `CC(=O)O[C@@H]1C=C[C@H](O)[C@H]2C(=O)C=CC3(Oc4cccc5cccc(c45)O3)[C@@H]21` [DECASPIRONE D], the zone of inhibition at 50 µg/disc in the test on Bacillus subtilis is 30 mm. Further, the zone of inhibition at 100 µg/disc in the test with Staphylococcus aureus came to 30 mm; with Candida albicans, 13 mm.

As to `CC(=O)O[C@H]1C=C[C@@H](O)[C@@H]2[C@@H]1C(=O)C=CC21Oc2cccc3cccc(c23)O1` [DECASPIRONE E], in the test with Bacillus subtilis, the zone of inhibition at 50 µg/disc is 30 mm. Also, in the test with Staphylococcus aureus, the result was inactive. Also, the zone of inhibition at 100 µg/disc with Candida albicans is 17 mm.
